Measured values of several laboratories.
Each line is one published result; the experiments were not run side by side.
Target: Ephrin type-A receptor 6 (EPHA6, Homo sapiens, UniProt Q9UF33)
One construct used (Q9UF33 23-1036): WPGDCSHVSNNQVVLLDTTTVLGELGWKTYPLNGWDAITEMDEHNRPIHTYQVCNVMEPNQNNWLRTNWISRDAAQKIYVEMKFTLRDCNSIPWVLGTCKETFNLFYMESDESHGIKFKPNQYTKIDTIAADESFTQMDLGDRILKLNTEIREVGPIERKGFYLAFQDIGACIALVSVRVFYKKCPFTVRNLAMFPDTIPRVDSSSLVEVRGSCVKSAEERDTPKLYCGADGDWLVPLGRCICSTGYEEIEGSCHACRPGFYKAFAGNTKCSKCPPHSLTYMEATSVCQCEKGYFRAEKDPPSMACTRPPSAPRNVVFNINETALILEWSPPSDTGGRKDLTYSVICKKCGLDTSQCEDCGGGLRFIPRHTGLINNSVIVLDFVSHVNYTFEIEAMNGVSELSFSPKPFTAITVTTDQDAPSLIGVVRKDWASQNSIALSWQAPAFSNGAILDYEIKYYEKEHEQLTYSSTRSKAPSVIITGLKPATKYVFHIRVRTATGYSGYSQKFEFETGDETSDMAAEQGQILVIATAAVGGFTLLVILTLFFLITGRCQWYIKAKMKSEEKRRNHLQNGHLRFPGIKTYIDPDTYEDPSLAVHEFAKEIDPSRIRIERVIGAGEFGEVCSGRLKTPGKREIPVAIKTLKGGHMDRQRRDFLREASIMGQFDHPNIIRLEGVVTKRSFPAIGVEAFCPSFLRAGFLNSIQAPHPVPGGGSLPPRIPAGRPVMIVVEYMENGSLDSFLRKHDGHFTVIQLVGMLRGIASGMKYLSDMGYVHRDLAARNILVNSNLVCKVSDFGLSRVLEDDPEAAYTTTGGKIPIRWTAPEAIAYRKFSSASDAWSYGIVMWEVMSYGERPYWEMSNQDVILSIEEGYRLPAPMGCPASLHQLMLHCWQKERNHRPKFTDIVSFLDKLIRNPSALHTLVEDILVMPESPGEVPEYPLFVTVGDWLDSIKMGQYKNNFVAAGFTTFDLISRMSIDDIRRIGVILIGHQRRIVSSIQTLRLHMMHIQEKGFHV

O=C(c1ccc(Nc2nccc(-c3cc4ccccc4s3)n2)cc1)N1CCC(N2CCCC2)CC1 — remaining binding (binding, competition with immobilised ligand; 1 µM): 99%
N[C@H]1CCN(c2nccc(-c3cnn4ncccc34)n2)C1 — remaining binding (binding; 1 µM): 100%
CNC(=O)Nc1ccc2c(c1)[C@@]1(CC2)OC(=O)N(CC(=O)N(Cc2ccc(F)cc2)[C@@H](C)C(F)(F)F)C1=O — remaining binding (cell-free assay, competition with immobilised ligand; 1 µM): 91%
CCN1CCN(Cc2ccc(C(=O)Nc3ccc(C)c(Oc4ccc5c(c4)CC(=O)N5)c3)cc2C(F)(F)F)CC1 — remaining binding (binding, competition with immobilised ligand; 1 µM): 100%
Cc1cnn2ncc(-c3ccnc(N(C)C)n3)c2c1 — remaining binding (binding; 1 µM): 100%
Cc1nc(Cc2cccc(C(F)(F)F)c2)sc1-c1ccc(C(N)=O)nc1 — remaining binding (cell-free assay, competition with immobilised ligand; 1 µM): 96%
C[C@@H]1CCN(c2nccc(-c3cnn4ncccc34)n2)C1 — remaining binding (binding; 1 µM): 100%
CNCc1ccccc1-c1csc([C@H](C)Nc2nc(C)nc3cc(OC)c(OC)cc23)c1 — remaining binding (cell-free assay, competition with immobilised ligand; 1 µM): 100%
O=C(NCCCN1CCOCC1)c1ccc(Nc2ncc(Cl)c(-c3ccc(Cl)s3)n2)cc1 — remaining binding (binding, competition with immobilised ligand; 1 µM): 63%
COc1ccnn2ncc(-c3ccnc(N(C)C)n3)c12 — remaining binding (binding; 1 µM): 67%
CCS(=O)(=O)c1cc2cc(C[C@@](O)(CC(C)(C)c3ccc(F)cc3C(N)=O)C(F)(F)F)[nH]c2cn1 — remaining binding (cell-free assay, competition with immobilised ligand; 1 µM): 100%
c1cnn2ncc(-c3ccnc(N4CCC45COC5)n3)c2c1 — remaining binding (binding; 1 µM): 95%
CC(=O)N1CCC(c2ccc(C(=O)NC3=NCCN3)cc2C(F)(F)F)CC1 — remaining binding (cell-free assay, competition with immobilised ligand; 1 µM): 98%
CN(CCCC(F)(F)F)c1nccc(-c2cnn3ncccc23)n1 — remaining binding (binding; 1 µM): 89%
C=CC(=O)N1CCC(C(=O)NCC(=O)N2CCN(c3nc(-c4cnc(N)nc4C(F)F)nc(N4CCOCC4)n3)CC2)CC1 — remaining binding (binding, competition with immobilised ligand; 1 µM): 100%
CO[C@@H](C)c1c(Nc2ccc([C@H](N(C)C(=O)C3CCS(=O)(=O)CC3)C(F)(F)F)cc2)cnc2cc(Cl)nn12 — remaining binding (cell-free assay, competition with immobilised ligand; 1 µM): 100%
O=C(Nc1c[nH]nc1C(=O)NC1CCNCC1)c1cc(F)cc(F)c1 — remaining binding (binding, competition with immobilised ligand; 1 µM): 100%
COc1cnc(Nc2cccc(S(N)(=O)=O)c2)nc1N1CCN(c2ccccc2)C(=O)C1 — remaining binding (binding, competition with immobilised ligand; 1 µM): 100%
O=C(c1ccc(Nc2ncc(Cl)c(-c3ccc(Cl)s3)n2)cc1)N1CCC(N2CCCC2)CC1 — remaining binding (binding, competition with immobilised ligand; 1 µM): 51%
FC(F)(F)Oc1cccc(-c2cnc3ccc(-c4ccncc4)nn23)c1 — remaining binding (cell-free assay, competition with immobilised ligand; 5 µM): 93%
COc1cnc(Nc2cccc(S(N)(=O)=O)c2)nc1N1CCN(c2ccccc2)CC1 — remaining binding (binding, competition with immobilised ligand; 1 µM): 100%
